Compounds with a hit are over-represented: about 2.6% of the library has one in this group of screens.
DENV2 CPE: DENV2-induced cell death inhibition; DENV2-infected cells, cytopathic effect rescue, plate reader; CPE inhibition, % at 9.99 µM; actives 1.7% (n = 350,000); AID 651640; in the data active = CPE inhibition above about 20%, passing the limit was not always enough; tested in BHK-21 cells;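 note: 0% = median of neutral control wells and 100% = median of positive control wells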
F508del corr: CFTR F508del correction in bronchial cells; activity (quench increase), % at 7.58 µM; CFBE cells, YFP halide quenching; stimulated with forskolin plus potentiator P3; % fluorescence drop versus neutral controls; actives 0.36% (n = 350,000);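 active = mean added fluorescence quench of at least 8% versus neutral control, with both replicates also reaching 8%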;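 note: cells transiently co-express mutant CFTR-F508del with the halide-sensitive YFP; corrector assay measuring rescue of mutant channel to the surface after 24 h compound exposure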
E-selectin induc: E-selectin induction on HUVECs; HUVEC E-selectin immunofluorescence imaging; normalized: neutral wells 0, TNF-alpha wells 100; activation, % at 7.58 µM; actives 0.37% (n = 260,000);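 active = mean E-selectin-positive cell signal at least 10% of the positive control, reached in at least 60% of replicates, without over 20% cell loss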
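Test system: HUVEC | Signal: Immunofluorescence imaging | Read-out: Percent E-selectin-positive cells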
miR-122 sensor: blocks miR-122 activity in Huh7 sensor cells; actives 0.3% (n = 340,000); Huh7 miR-122 Renilla luciferase sensor, 48 h; neutral wells = 0, positive control = 100; activation (reporter increase), % at 12.5 µM; AID 602342;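 active = mean replicate activation score at least 90 and every replicate individually at or above 90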;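 note: higher luciferase means less miR-122 activity so hits act as miR-122 inhibitors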
ERAP1 HTS inh: ERAP1 (human) enzyme inhibition | inhibition, % at 10.7 µM | actives 0.15% (n = 340,000) | recombinant ERAP1, Leu-AMC fluorescence, 60 min | AID 652197 | Q9NZ08;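 active = mean replicate inhibition of at least 30%, or all replicates individually reaching that 30% level; inactive = mean below 30% and not every replicate reaching it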;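 note: 0% = neutral control wells and 100% = L-leucinethiol positive control wells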
GSIS activator: GLuc luminescence reporter in INS-1E cells, primary screen for activators of glucose-dependent secretion of insulin; INS-1E GLuc reporter insulin secretion, 2-3 h; actives 0.61% (n = 370,000); activation, % at 16.6 µM;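 active = lowest replicate activation of at least 40%, so every replicate reaches that level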;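 note: 0% = median of neutral control wells and 100% = median of IBMX positive control wells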
Numbers without * were called inactive; u = inconclusive; x = no result given; [ ] = dose if it differs, or a comment.

SMILES | DENV2 CPE | F508del corr | E-selectin induc | miR-122 sensor | ERAP1 HTS inh | GSIS activator
Cc1noc(C)c1S(=O)(=O)N(C)C[C@H]1Oc2ccc(NC(=O)Nc3cccc4ccccc34)cc2CC(=O)N([C@@H](C)CO)C[C@@H]1C | -4 | -2 | 0 | -1[16.7 µM] | -1 | 12
CC(C)(C)c1csc(NC(=O)Cc2cccs2)n1 | -2 | 9.7* | x | x | 2 | -10
COc1ccc2c3c([nH]c2c1)[C@H](CO)N(C(=O)C1CC1)CC31CN(C)C1 | 4 | 0 | 0 | x | -1 | 20
COCC(=O)N1C[C@H]2[C@@H](c3ccccc31)[C@@H](CO)N2Cc1ccc(OC)cc1 | 2 | 6 | 1 | 3[16.7 µM] | 0 | -1
O=S(=O)(NC(=NCc1ccccc1)c1ccc(F)cc1)c1ccc(Cl)cc1 | 12 | 1 | x | 148* | -3 | 4
COc1ccc(-c2cc(N)n(S(=O)(=O)c3ccc(C)cc3)n2)c(OC)c1 | 22* | 1 | 1 | 1 | -4 | x
C[C@H]1CN([C@@H](C)CO)C(=O)c2cc(C#CC3CC3)cnc2O[C@@H]1CN(C)C | 69* | -1 | 0 | -7[16.7 µM] | 0 | 5
COCC(=O)N1[C@H](CO)[C@@H](c2ccc(-c3cccc(OC)c3)cc2)C12CN(C(C)=O)C2 | 28* | -4 | 0 | x | -2 | 10
O=C(C1CCC1)N1CC2(C1)[C@@H](c1ccccc1)[C@@H](CO)N2C(=O)NC1CCCC1 | 31* | -2 | 0 | x | 2 | 13
C[C@@H]1CCCCO[C@H](CN(C)Cc2ccccc2)[C@H](C)CN([C@H](C)CO)C(=O)c2cc(NC(=O)Nc3ccc(C(F)(F)F)cc3)ccc2O1 | -20 | u | 0 | -26[16.7 µM] | -2 | -13
COc1ccc(-c2ccc3c(c2)O[C@H](CN(C)C(C)=O)[C@@H](C)CN([C@H](C)CO)S3(=O)=O)cc1 | -5 | 1 | 0 | 17[16.7 µM] | 2 | 4
COc1cc(C(=O)N2CCC(C(N)=O)CC2)ccc1OCc1c(C)noc1C | -4 | 9.4* | 0 | 4 | -5 | x
COCC(=O)N1CC2(CCN(C(=O)CN3CCOCC3)CC2)c2c([nH]c3cc(OC)ccc23)[C@@H]1CO | -2 | -1 | 0 | x | x | 6
C/C(CC(=O)Nc1ccccn1)=N\NC(=O)c1ccc2ccccc2c1 | x | x | x | x | x | 4
C/C(=N\NC(=O)c1ccccc1O)c1ccc(NC(=O)c2ccccc2)cc1 | 117* | 2 | 0 | 9 | 1 | -1
COC(=O)[C@@]12CCCN1[C@H](c1ccc(-c3cccc(Cl)c3)cc1)[C@H]1C(=O)N(C)C(=O)[C@H]12 | -15 | 2 | 0 | -1 | -5 | -3
COc1ccc(S(=O)(=O)N(C)C[C@H]2Oc3ccc(NC(=O)c4ccncc4)cc3C(=O)N([C@@H](C)CO)C[C@H]2C)cc1 | -6 | 2 | 22 | 2[16.7 µM] | -1 | -3
O=S(=O)(Nc1ccc(Cl)cc1)c1cccc2cccnc12 | 19 | -1 | x | 99* | 0 | -24
CCC(=O)N1CCC2(CC1)CN(S(C)(=O)=O)[C@@H](CO)c1[nH]c3cc(OC)ccc3c12 | 14 | 1 | 0 | x | x | 6
O=C(Nc1ccc(F)cc1)N1CCCCN2[C@@H](CO)[C@H](c3ccc(-c4ccncc4)cc3)[C@@H]2C1 | 30* | -1 | 0 | -1[16.7 µM] | -1 | -14
C/C=C/c1ccccc1[C@H]1[C@@H](C#N)N(C(=O)NC2CCCC2)[C@H]1CO | 60* | -4 | 0 | x | -2 | -27
OC[C@@H]1CC[C@@H]2O[C@H](CCc3ccc(-c4ccccc4)cc3)[C@@H](n3cc(C4CC4)nn3)C[C@@H]2O1 | 20* | -3 | x | x | 3 | x
COc1ccc(CCNS(=O)(=O)c2cccc(C)c2)cc1OC | x | x | x | -8 | x | 90*

From PubChem
